Laboratory results taken from ChEMBL document CHEMBL5532699, “Design, docking optimization, and evaluation of biotin-PEG4-1,8-naphthalimide as a potent and safe antitumor agent with dual targeting of ferroptosis and DNA” (RSC Med Chem, 2024).
Active and inactive are the calls of the source. The rule behind the calls is not given here.

Experiments:
MGC-803 [1] = test: Induction of apoptosis in human MGC-803 cells; assay type: functional, cell-based
MGC-803 [2] = test: Induction of ferroptosis in human MGC-803 cells assessed as reduction of GPX4 protein expression level at 25 to 50 uM incubated for 24 hrs by Western blot analysis; assay type: functional, cell-based; conditions: dose 25-50 µM
Outline: (§1)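 MGC-803 cells treated 25 or 50 μM for 24 h, lysed in ice-cold 1% SDS/Tris-HCl pH 7.5 buffer with EDTA, NaCl and protease inhibitors, spun 12,000g 18 min. Protein quantified by BCA; 40–50 μg resolved on 10% SDS-PAGE, transferred to PVDF, milk-blocked 2 h, primary antibody overnight, HRP secondary 1 h at RT. ECL detection with densitometry.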

[3] = Toxicity in nude mouse xenografted with human U-251 cells assessed as pathological changes in spleen at 24 to 48 mg/kg, ip administered once every two days for 21 days by H and E staining based analysis; assay type: organism-based; conditions: in vivo, 504 h, dose 24-48 mg/kg, time 21 day
Outline: (§2)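 Nude mice carrying s.c. xenografts (1×10^6 cells, right flank) randomized at 60–80 mm³ (n = 6), dosed i.p. every 2 days in 5% v/v DMSO/saline. Major organs examined by H&E staining at 200× magnification.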

MGC-803 [4] = test: Induction of cell cycle arrest in human MGC-803 cells assessed as accumulation of cells at G0/G1 phase at 50 uM incubated for 24 hrs by PI staining based flow cytometry (Rvb=59.09%); assay type: functional
[5] = Toxicity in nude mouse xenografted with human MGC-803 cells assessed as pathological changes in spleen at 12 to 48 mg/kg, ip administered once every two days for 21 days by H and E staining based analysis; assay type: organism-based; conditions: in vivo, 504 h, dose 12-48 mg/kg, time 21 day; outline: as §2
MGC-803 [6] = test: Induction of ferroptosis in human MGC-803 cells assessed as increase in mitochondrial membrane density at 5 uM incubated for 24 hrs by TEM analysis; assay type: functional, cell-based
Outline: (§3)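 Cell samples prefixed in 3% glutaraldehyde, postfixed in 1% osmium tetroxide, dehydrated through graded acetone (30–100%), embedded in Epon812, cut into 60–90 nm ultrathin sections on copper grids, stained with uranyl acetate 10–15 min and lead citrate 1–2 min at room temperature, examined by TEM.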

T-24 = test: Antiproliferative activity against human T24 cells incubated for 48 hrs by MTT assay; assay type: functional, cell-based; conditions: T-24, 48 h
Outline: (§4)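 Monolayer cells in DMEM with 10% FBS, penicillin and streptomycin, 37°C, 5% CO2. Exponentially growing cells were seeded in 96-well plates and exposed to compound for 48 h. MTT was then added for 4 h at 37°C. Medium was removed, formazan dissolved in DMSO, and OD read at 490 nm. Each plate had five replicate wells, and assays were repeated three times per line.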

MGC-803 [7] = test: Induction of cell cycle arrest in human MGC-803 cells assessed as accumulation of cells at G0/G1 phase at 25 uM incubated for 24 hrs by PI staining based flow cytometry (Rvb=59.09%); assay type: functional
MGC-803 [8] = test: Inhibition of DNA synthesis in human MGC-803 cells at 25 to 50 uM incubated for 24 hrs by EdU staining based fluorescence microscopic analysis; assay type: functional, cell-based; conditions: dose 25-50 µM
MGC-803 [9] = test: Induction of cell cycle arrest at S phase in human MGC-803 cells assessed as decrease in cyclin E1 protein expression level at 25 to 50 uM incubated for 24 hrs by Western blot analysis; assay type: functional, cell-based; conditions: dose 25-50 µM; outline: as §1
MGC-803 [10] = test: Induction of cell cycle arrest in human MGC-803 cells assessed as accumulation of cells at G2/M phase at 25 uM incubated for 24 hrs by PI staining based flow cytometry (Rvb=12.91%); assay type: functional
MGC-803 [11] = test: Antitumor activity against human MGC-803 cells xenografted in nude mouse assessed as tumor inhibition ratio at 24 mg/kg, ip administered once every two days for 21 days relative to control; assay type: functional; conditions: MGC-803, 504 h, time 21 day
Outline: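 1×10^6 tumor cells injected s.c. into the right flank of nude mice. At mean tumor volume 60–80 mm³, animals randomized to vehicle or treatment groups (n = 6). Compound in 5% v/v DMSO/saline given i.p. every 2 days. Tumor size and weight recorded; volume = lw²/2 from length and width. Body weight tracked as the systemic toxicity index.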

Supercoiled DNA = test: Binding affinity to supercoiled circular pBR322 plasmid DNA (unknown origin) assessed as DNA intercalation by measuring migration in gel at 25 to 200 uM incubated for 4 hrs by PI and EtBr staining based gel electrophoresis; assay type: nucleic-acid assay; conditions: dose 25-200 µM, in the assay text read “GelRed staining” for “PI and EtBr staining”
Outline: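 0.20 μg pBR322 DNA in relaxation buffer (10 mM Tris, 0.1 mM EDTA, 5 mM MgCl₂, 50 mM KCl, 0.01% BSA, pH 7.5), 20 μL, incubated 4 h at 37°C with or without compound at varied concentrations. Stopped with SDS/bromophenol blue/glycerol loading buffer, run on 0.8% agarose in TAE, stained with GelRed; supercoiled and linear forms scored.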

MGC-803 [12] = test: Induction of ferroptosis in human MGC-803 cells assessed as appearance of smaller mitochondria at 5 uM incubated for 24 hrs by TEM analysis; assay type: functional, cell-based; outline: as §3
MGC-803 [13] = test: Induction of DNA damage in human MGC-803 cells assessed as appearance of long DNA tails at 25 to 100 uM incubated for 24 hrs by comet assay; assay type: functional, cell-based; conditions: dose 25-100 µM
Outline: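 MGC-803 cells exposed 25, 50 or 100 μM for 24 h, mixed 1:8 with low-melt agarose on comet slides, held 1 day at 4°C in dark, lysed 2 h at 4°C. Alkaline unwinding (1 mM EDTA, 300 mM NaOH, pH >13) 45 min at 4°C; electrophoresis in 1 mM EDTA/200 mM NaOH at 25 V, 30 min. Washed in Tris-HCl pH 7.5, PI-stained, imaged by fluorescence microscopy.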

MGC-803 [14] = test: Induction of cell cycle arrest in human MGC-803 cells assessed as accumulation of cells at S phase at 100 uM incubated for 24 hrs by PI staining based flow cytometry (Rvb=28.00%); assay type: functional
[15] = Cytotoxicity against HUVEC cells incubated for 48 hrs by MTT assay; assay type: toxicity, cell-based; conditions: human; outline: as §4
MGC-803 [16] = test: Antiproliferative activity against human MGC-803 cells incubated for 48 hrs by MTT assay; assay type: functional, cell-based; conditions: MGC-803, 48 h
Outline: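 Cells kept as monolayers in DMEM with 10% FBS, streptomycin and penicillin, 37°C, 5% CO₂. Exponentially growing cells seeded in 96-well plates, exposed 48 h, then MTT (10 mg/mL stock) for 4 h at 37°C. Medium removed, formazan dissolved in DMSO, OD read at 490 nm. Five wells per condition; each cell line run three times.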

A549 = test: Antiproliferative activity against human A549 cells incubated for 48 hrs by MTT assay; assay type: functional, cell-based; conditions: A549, 48 h; outline: as §4

Compound: CN(C)CCN1C(=O)c2cccc3c(N4CCN(C(=O)CCOCCOCCOCCOCCNC(=O)CCCCC5SCC6NC(=O)NC65)CC4)ccc(c23)C1=O (centres undefined)
- Activity (MGC-803 [1]): inactive
- Activity (MGC-803 [2]): Active
- Activity [3]: Non-Toxic
- Activity (MGC-803 [4]): 33.17%
- Activity [5]: Non-Toxic
- Activity (MGC-803 [6]): Active
- IC50 (T-24): > 50 µM
- Activity (MGC-803 [7]): 53.99%
- inhibition (MGC-803 [8]): Active
- Activity (MGC-803 [9]): Active
- Activity (MGC-803 [10]): 23.3%
- inhibition in vivo at 24 mg/kg (MGC-803 [11]): 39.6%
- Activity (Supercoiled DNA): Active
- Activity (MGC-803 [12]): Active
- Activity (MGC-803 [13]): Active
- Activity (MGC-803 [14]): 41.72%
- IC50 at 48 h [15]: > 50 µM
- IC50 (MGC-803 [16]): > 50 µM
- IC50 (A549): > 50 µM
